Active and inactive are the calls of the source. The rule behind the calls is not given here.

Data set [1] is described as follows: 1-Octanol-water distribution coefficient, log D of the compound at pH 8.6 after 1 week by HPLC-ESIMS/MS analysis. It counts as physicochemical. The essentials:
(§1)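 Shake-flask partition: analytes started at 0.1 mM in 0.1 M Na phosphate buffer (pH range 4.5 to 9). Buffer solution mixed 1:1 with buffer-presaturated 1-octanol and equilibrated 1 week under continuous stirring at 25 °C. After centrifugation the phases were separated, and the aqueous phase was diluted in mobile phase and quantified by HPLC-ESIMS/MS. LogD calculated from the aqueous-phase concentration.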

Data set [2] can be described thus: 1-Octanol-water distribution coefficient, log D of the compound at pH 4.5 after 1 week by HPLC-ESIMS/MS analysis. The class given is physicochemical. The essentials: as §1
The nature of data set [3]: 1-Octanol-water distribution coefficient, log D of the compound at pH 6 after 1 week by HPLC-ESIMS/MS analysis. It counts as physicochemical. In outline:
as §1

Data set [4] can be described thus: 1-Octanol-water partition coefficient, log P of the compound at pH 4.5 after 1 week by HPLC-ESIMS/MS analysis. The class given is physicochemical. In outline:
as §1

A short description of data set [5]: 1-Octanol-water partition coefficient, log P of the compound at pH 8.6 after 1 week by HPLC-ESIMS/MS analysis. It counts as physicochemical. The essentials: as §1
The nature of data set [6]: 1-Octanol-water distribution coefficient, log D of the compound at pH 7 after 1 week by HPLC-ESIMS/MS analysis. The class given is physicochemical. The essentials: as §1
Data set [7] can be described thus: 1-Octanol-water partition coefficient, log P of the compound at pH 6 after 1 week by HPLC-ESIMS/MS analysis. It counts as physicochemical. In outline: as §1
Data set [8] in a line: 1-Octanol-water partition coefficient, log P of the compound at pH 7 after 1 week by HPLC-ESIMS/MS analysis. The class given is physicochemical. The essentials:
as §1

The target in data set [9] is Albumin (Bos taurus, UniProt P02769). The data set is described as follows: Binding affinity to bovine serum albumin by fluorescence quenching assay. The class given is ADME. To be noted: cattle, isolated protein. In outline: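 BSA at 1.0 × 10−5 mol L−1 in Tris-HCl buffer (0.05 M Tris, 0.15 M NaCl, pH 7.4), titrated with quencher from 0 to 2.4 × 10−5 mol L−1 in 0.2 × 10−5 steps at room temperature. Tryptophan emission recorded at 300–500 nm (excitation 295 nm; maximum at 340 nm). Binding constant KB obtained from a modified Stern–Volmer plot, assuming static quenching.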
Sequence of Albumin (P02769 whole entry): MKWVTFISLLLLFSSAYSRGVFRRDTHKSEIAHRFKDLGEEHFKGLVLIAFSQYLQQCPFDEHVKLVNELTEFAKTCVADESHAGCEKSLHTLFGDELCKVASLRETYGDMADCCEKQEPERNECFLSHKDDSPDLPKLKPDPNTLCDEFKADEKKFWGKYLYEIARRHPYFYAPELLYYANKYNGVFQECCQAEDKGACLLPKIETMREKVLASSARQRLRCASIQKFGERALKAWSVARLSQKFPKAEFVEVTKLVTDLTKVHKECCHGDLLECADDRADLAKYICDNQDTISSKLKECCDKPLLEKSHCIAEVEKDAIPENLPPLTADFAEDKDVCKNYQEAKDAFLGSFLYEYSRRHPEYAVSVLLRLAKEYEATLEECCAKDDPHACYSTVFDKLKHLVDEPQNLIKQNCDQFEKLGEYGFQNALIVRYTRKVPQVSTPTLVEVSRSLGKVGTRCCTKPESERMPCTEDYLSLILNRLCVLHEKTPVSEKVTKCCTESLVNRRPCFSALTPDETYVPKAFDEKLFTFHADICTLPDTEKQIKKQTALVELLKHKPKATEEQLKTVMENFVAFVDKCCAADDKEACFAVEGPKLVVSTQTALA

The nature of data set [10]: Dissociation constant, pKa of the compound. It counts as physicochemical. The essentials: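 pKa values predicted in silico for the ionizable groups of the parent and its metabolites, then compared with experimentally obtained values from earlier reports.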
Data set [11] can be described thus: Solubility of the compound in sodium phosphate buffer at pH 8.6 at 25 degC after 1 week by HPLC-ESIMS/MS analysis. It counts as physicochemical. In outline:
(§2)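 Solubility samples in sodium phosphate buffer at each pH were stirred continuously for 1 week at 25 °C. Solutions were passed through 0.45 μm regenerated-cellulose filters, diluted in mobile phase and quantified by HPLC-ESIMS/MS.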

The nature of data set [12]: Solubility of the compound in sodium phosphate buffer at pH 4.5 at 25 degC after 1 week by HPLC-ESIMS/MS analysis. It counts as physicochemical. In outline:
as §2

A short description of data set [13]: Solubility of the compound in sodium phosphate buffer at pH 6 at 25 degC after 1 week by HPLC-ESIMS/MS analysis. The class given is physicochemical. The essentials:
as §2

Data set [14] in a line: Solubility of the compound in sodium phosphate buffer at pH 7 at 25 degC after 1 week by HPLC-ESIMS/MS analysis. It counts as physicochemical. The essentials: as §2
Data set [15] concerns Homo sapiens. In words: Tmax in human assessed as demethyleneberberin at 500 mg, po by HPLC-ESIMS/MS analysis. To be noted: in vivo. It counts as ADME, organism-based.
In data set [16] the test system is Homo sapiens. In words: Cmax at steady state in hypercholesterolemic patient assessed as berberrubine at 15 mg/kg/day administered for 3 months by HPLC-ESIMS/MS analysis. It counts as ADME, organism-based. Also on record: dose 15 mg/kg/day. As to conditions: in vivo.
A short description of data set [17]: Tmax in human at 500 mg, po by HPLC-ESIMS/MS analysis. To be noted: in vivo. It counts as ADME, organism-based.
Data set [18] concerns Homo sapiens. The data set is described as follows: Tmax in human assessed as jatrorrhizine at 500 mg, po by HPLC-ESIMS/MS analysis. It counts as ADME, organism-based. As to conditions: in vivo.
In data set [19] the test system is Homo sapiens. The data set is described as follows: Hypolipidemic activity in hypercholesterolemic patient assessed as reduction of total cholesterol level at 15 mg/kg/day administered for 3 months measured every month during compound treatment. It counts as functional, organism-based.
Data set [20] deals with Plasma. In words: Cmax in human plasma assessed as jatrorrhizine at 500 mg, po by HPLC-ESIMS/MS analysis. To be noted: in vivo. Also on record: dose 500 mg, route oral. The class given is ADME, organism-based.
The nature of data set [21]: Dissociation constant, basic pKa of the compound. The class given is physicochemical.
A short description of data set [22]: Cmax at steady state in hypercholesterolemic patient at 15 mg/kg administered for 3 months by HPLC-ESIMS/MS analysis. Also on record: dose 15 mg/kg. It counts as ADME, organism-based. As to conditions: human, in vivo.
A short description of data set [23]: Dissociation constant, acidic pKa of the compound. It counts as physicochemical.
A short description of data set [24]: Cmax in human plasma at 500 mg, po by HPLC-ESIMS/MS analysis. It counts as ADME, organism-based. Also on record: dose 500 mg, route oral.
Data set [25] has as its system Homo sapiens. In words: Cmax at steady state in hypercholesterolemic patient assessed as jatrorrhizine at 15 mg/kg/day administered for 3 months by HPLC-ESIMS/MS analysis. The class given is ADME, organism-based. Set-up: dose 15 mg/kg/day. To be noted: in vivo.
Data set [26] has as its system Plasma. The data set is described as follows: Cmax in human plasma assessed as demethyleneberberin at 500 mg, po by HPLC-ESIMS/MS analysis. It counts as ADME, organism-based. To be noted: in vivo. Set-up: dose 500 mg, route oral.
Data set [27] relates to Homo sapiens. In words: Cmax at steady state in hypercholesterolemic patient assessed as demethyleneberberin at 15 mg/kg/day administered for 3 months by HPLC-ESIMS/MS analysis. It counts as ADME, organism-based. Also on record: dose 15 mg/kg/day. To be noted: in vivo.
Data set [28] concerns Homo sapiens. In words: Effect on HDL cholesterol level in hypercholesterolemic patient at 15 mg/kg/day administered for 3 months measured every month during compound treatment. The class given is functional, organism-based.
For data set [29], the system named is Plasma. The data set is described as follows: Cmax in human plasma assessed as berberrubine at 500 mg, po after 4 hrs by HPLC-ESIMS/MS analysis. To be noted: in vivo. Set-up: dose 500 mg, route oral. The class given is ADME, organism-based.
The test system of data set [30] is Homo sapiens. In words: Effect on total triglyceride level in hypercholesterolemic patient at 15 mg/kg/day administered for 3 months measured every month during compound treatment. It counts as functional, organism-based.
Data set [31] relates to Plasma. The data set is described as follows: Plasma concentration in human assessed as berberrubine at 500 mg, po after 24 hrs by HPLC-ESIMS/MS analysis. It counts as ADME, organism-based. As to conditions: in vivo.
Data set [32] deals with Homo sapiens. In words: Hypolipidemic activity in hypercholesterolemic patient assessed as reduction of LDL cholesterol level at 15 mg/kg/day administered for 3 months measured every month during compound treatment. It counts as functional, organism-based.

Usually logD stands for the decadic logarithm of the distribution of all forms, ionised or not, between an organic phase and buffer at a given pH. Read a low logD as a more hydrophilic compound. Regarding `COc1ccc2cc3n(cc-2c1=O)CCc1cc2c(cc1-3)OCO2`, the logD at 168 h in data set [1] was found to be 4.6; in [2] it was 0.7; in data set [3], 1.8; in data set [4], 0.6; in data set [5], 1.6; in data set [6], 2.9. Also, the results for the logD at 168 h in data set [7] and in data set [8] were 1.3 and 1.5, respectively.
For orientation: pKa means the pH at which an ionisable group is half protonated. In general, solubility refers to the dissolved amount per volume that the medium holds. As for `COc1ccc2cc3[n+](cc2c1OC)CCc1cc(O)c(O)cc1-3.[Cl-]`, the logD at 168 h is -0.3 in [1]; -1.1 in data set [2]; -1.1 in [3]; -1.1 in data set [4]; -0.5 in data set [5]; -1.1 in data set [6]. The log distribution coefficient (logD) at 168 h in data set [7] and in [8] was -1.1 in each case. This compound registered a Kb in [9] of 1.98 ×10³ L/mol. The compound further returned a pKa in [10] of 9.4. Besides, the solubility at 168 h amounted to 6.5 mM in data set [11], 0.2 mM in data set [12], 0.2 mM in data set [13] and 3.7 mM in data set [14].
What is called Tmax is the time from dosing to the highest level. Broadly, the Cmax is the highest concentration seen after dosing. `COc1ccc2cc3[n+](cc2c1OC)CCc1cc2c(cc1-3)OCO2.[Cl-]` [BERBERINE CHLORIDE]: the logD at 168 h in data set [1], in data set [2], in data set [3], in [4], in data set [5] and in [6] was -1.2 throughout. The logD at 168 h in data set [7] and in data set [8] was -1.2 each time. Further, the Kb in [9] was 3.37 ×10³ L/mol. The values for the time to peak (Tmax) in data set [15], in [17] and in data set [18] were 1 h, 1 h and 2 h, respectively. The Cmax in data set [16] stood at 6.7 nM; in [20] it was 0.13 nM; in data set [24], 0.07 nM; in [25] it was 5.6 nM; in data set [26] it was 0.14 nM; in data set [27], 1.7 nM. Besides, in data set [29], the Cmax worked out at 1.4 nM. The result in data set [19] and in data set [32] was Active. Besides, the values for the pKa in data set [21] and in data set [23] were 15.7 and 2.47, respectively. In data set [22], this compound had a Cmax at 3 months of 4 nM. The solubility at 168 h in [11] was 9.6 mM; in [12], 8.2 mM; in [13] it was 7.6 mM; in data set [14] it was 9 mM. Moreover, the result in data set [28] and in data set [30] was inactive. Besides, the concentration in data set [31] amounted to 0.15 nM.
As for `COc1ccc2cc3[n+](cc2c1O)CCc1cc2c(cc1-3)OCO2.[Cl-]` [BERBERRUBINE CHLORIDE], the log distribution coefficient (logD) at 168 h was 4.6 in [1]; 0.01 in [2]; 1.4 in data set [3]; -0.02 in data set [4]; 1.6 in data set [5]; 2.5 in data set [6]. The logD at 168 h in data set [7] is 0.9; in data set [8] it was 1.1. The Kb in [9] came out at 1.51 ×10³ L/mol. In data set [10], this compound came in with a pKa of 5. For the same compound, the solubility at 168 h amounted to 0.5 mM in data set [11], 4.2 mM in [12], 2 mM in data set [13] and 1 mM in data set [14].
Consider `COc1cc2c(cc1O)CC[n+]1cc3c(OC)c(OC)ccc3cc1-2.[Cl-]` [JATRORRHIZINE CHLORIDE], for which the logD at 168 h was 0.6 in [1]; -1.5 in [2]; -1.5 in data set [3]; -1.5 in [4]; 0.1 in data set [5]; -1.2 in data set [6]. Further, the logD at 168 h in [7] is -1.5; in data set [8], -1.2. For the same compound, in data set [9], the Kb was found to be 1.73 ×10³ L/mol. In data set [10], the pKa was 9.6. Further, the solubility at 168 h in [11] was found to be 12.2 mM; in [12], 1.5 mM; in data set [13] it was 1.3 mM; in data set [14] it was 12.4 mM.

For the origin of these results see ChEMBL document CHEMBL3259696, “Berberine and its metabolites: relationship between physicochemical properties and plasma levels after administration to human subjects” (J Nat Prod, 2014).
